In PubChem BioAssay AID463078 (The Scripps Research Institute Molecular Screening Center, 2010):
Active and inactive are the calls of the source.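 How the source made its calls: active means fold change below the hit cutoff of 0.7; inactive means the rest.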

target: Nuclear receptor ROR-alpha (Homo sapiens) (UniProt P35398); experiment: inhibitors of RORa reporter activity, late-stage follow-up, RORA inverse agonist project, cell-based, luminescence, assay provider (AID 463078); details: HEK293T GAL4-RORa LBD luciferase reporter, 20 h; at 10 µM; stronger effect = lower value
Method in brief: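 Assay system: HEK293T cells with GAL4-RORα LBD and UAS-luciferase; Compound: single nominal 10 µM dose per test compound; Timing: 20 h compound exposure; Measured by: luminescence; Read-out: mean fold change relative to DMSO vehicle; Controls: DMSO vehicle wells; Repeats: six replicates.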

Nuclear receptor ROR-alpha (Homo sapiens), sequence (P35398 whole entry, looked up, the tested form may be a part): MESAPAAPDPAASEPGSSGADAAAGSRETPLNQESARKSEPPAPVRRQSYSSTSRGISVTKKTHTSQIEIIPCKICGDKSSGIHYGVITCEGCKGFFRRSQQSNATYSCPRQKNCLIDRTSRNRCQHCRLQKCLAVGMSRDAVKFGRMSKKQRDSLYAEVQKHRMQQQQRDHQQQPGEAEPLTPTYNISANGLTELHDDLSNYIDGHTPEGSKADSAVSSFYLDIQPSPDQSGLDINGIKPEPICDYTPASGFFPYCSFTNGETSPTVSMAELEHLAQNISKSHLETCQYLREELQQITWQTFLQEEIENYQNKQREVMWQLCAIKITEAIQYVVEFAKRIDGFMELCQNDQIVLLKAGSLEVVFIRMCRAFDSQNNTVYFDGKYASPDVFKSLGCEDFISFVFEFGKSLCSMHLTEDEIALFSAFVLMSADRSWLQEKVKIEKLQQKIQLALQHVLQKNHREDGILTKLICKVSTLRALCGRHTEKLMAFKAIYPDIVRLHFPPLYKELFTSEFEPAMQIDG

Structure (SMILES)	fold change
O=C(Nc1ccc(C(O)(C(F)(F)F)C(F)(F)F)cc1)c1ccc(F)cc1F	1.71 (inactive)
O=C(Nc1ccc(C(O)(C(F)(F)F)C(F)(F)F)cc1)c1c(F)cccc1F	0.944 (inactive)
O=C(Nc1ccc(C(O)(C(F)(F)F)C(F)(F)F)cc1)c1ccc(F)cc1Cl	1.1 (inactive)
O=C(Nc1ccc(C(O)(C(F)(F)F)C(F)(F)F)cc1)c1ccccc1C(F)(F)F	0.806 (inactive)
O=C(Nc1ccc(C(O)(C(F)(F)F)C(F)(F)F)cc1)c1ccc(Cl)cc1	1.23 (inactive)
O=S(=O)(Nc1ccc(C(O)(C(F)(F)F)C(F)(F)F)cc1)c1cccs1	0.63
